# Test results from ChEMBL document CHEMBL1131374, “Inhibition of Fc epsilon RI-mediated activation of mast cells by 2,3,4-trihydropyrimidino[2,1-a]isoquinolines” (J Med Chem, 1998).
# Columns and labels:
# [1] = The Hexosaminidase release concentration in CPII mouse mastcells transfected with TNF-alpha 3' reporter gene plasmid was measured; format: functional
# [2] = The cell toxicity on CPII mouse mast cells transfected with TNF-alpha 3' nontranslated sequences reporter gene plasmid; format: cell-based; conditions: read-out: TC50 (the source's name)
# [3] = (§1) The Inhibitory potency on CPII mouse mastcells transfected with TNF-alpha 3' reporter gene plasmid was measured by reporter gene assay; format: functional
# Outline: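 Clone 12: CPII cells stably carrying a TNFα promoter–luciferase–TNFα 3′ construct. Cells exposed to compound 1 h, then triggered with (dinitrophenyl)albumin/anti-dinitrophenyl-IgE complex. Luciferase read after 6 h incubation. Screening single dose 10 μM; a hit was over 50% inhibition of induction with under 20% toxicity.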
# [4] = as §1; format: functional; remark: listed apart in the source
structure (smiles),measurement,setting,value
C1=C(c2ccc(-c3ccccc3)cc2)N2CCCN=C2c2ccccc21,IC50,[1],1.7 µM
same,CC50,[2],3.9 µM
same,IC50,[3],1.5 µM
C1=C(c2ccc(CCc3ccccc3)cc2)N2CCCN=C2c2ccccc21,IC50,[1],0.5 µM
same,CC50,[2],2.1 µM
same,IC50,[3],0.7 µM
C1=C(c2ccc(OCc3ccccc3)cc2)N2CCCN=C2c2ccccc21,IC50,[1],0.9 µM
same,CC50,[2],3.5 µM
same,IC50,[4],0.8 µM
CN(C)CCC1=C(c2ccc(C(C)(C)C)cc2)N2CCCN=C2c2ccccc21,IC50,[1],> 10 µM
same,CC50,[2],> 10 µM
same,IC50,[4],> 10 µM
CCCCC1=C(c2ccc(CCc3ccccc3)cc2)N2CCCN=C2c2ccccc21,IC50,[1],0.3 µM
same,CC50,[2],2.7 µM
same,IC50,[4],0.2 µM
CCCCCCC1=Cc2ccccc2C2=NCCCN12,IC50,[1],4.5 µM
same,CC50,[2],> 10 µM
same,IC50,[3],> 10 µM
CCOc1ccc(CC2=C(CCCc3cccc4ccccc34)N3CCCN=C3c3ccccc32)cc1,IC50,[1],3.5 µM
same,CC50,[2],5.5 µM
same,IC50,[4],1.5 µM
CC(C)(C)c1ccc(C2=Cc3ccc(N/C(S)=N/C4CCCCC4)cc3C3=NCCCN23)cc1,IC50,[1],3.3 µM
same,CC50,[2],9.9 µM
same,IC50,[4],2.6 µM
CC(C)(C)c1ccc(C2=Cc3ccc(NC(=O)Cc4ccccn4)cc3C3=NCCCN23)cc1,IC50,[1],4.8 µM
same,CC50,[2],8.8 µM
same,IC50,[4],4.8 µM
COc1cc(C2=Cc3ccccc3C3=NCCCN23)cc(OC)c1OC,IC50,[1],> 25 µM
same,CC50,[2],> 10 µM
same,IC50,[3],> 10 µM
C1=C(Cc2ccccc2)c2ccccc2C2=NCCCN12,IC50,[1],> 10 µM
same,CC50,[2],> 10 µM
same,IC50,[3],> 10 µM
CC(C)(C)c1ccc(C2=Cc3ccc(N)cc3C3=NCCCN23)cc1,IC50,[1],3 µM
same,CC50,[2],7.8 µM
same,IC50,[4],1.7 µM
Clc1ccc(OCC2=Cc3ccccc3C3=NCCCN23)cc1,IC50,[1],> 25 µM
same,CC50,[2],> 10 µM
same,IC50,[3],9 µM
CC(C)(C)c1ccc(C2=Cc3ccc(N(Cc4ccccc4)Cc4ccccc4)cc3C3=NCCCN23)cc1,IC50,[1],0.6 µM
same,CC50,[2],2.6 µM
same,IC50,[4],0.6 µM
CC(C)(C)c1ccc(C2=Cc3ccc(NC(=O)NC4CCCCC4)cc3C3=NCCCN23)cc1,IC50,[1],2.1 µM
same,CC50,[2],4.8 µM
same,IC50,[4],1.7 µM
Clc1ccc(C2=Cc3ccccc3C3=NCCCN23)cc1,IC50,[1],5.5 µM
same,CC50,[2],> 10 µM
same,IC50,[3],> 10 µM
CCOc1ccc(CC2=C(c3ccc(CCc4ccccc4)cc3)N3CCCN=C3c3ccccc32)cc1,IC50,[1],2.6 µM
same,CC50,[2],9 µM
same,IC50,[4],0.9 µM
C[Si](C)(C)c1ccc(C2=Cc3ccccc3C3=NCCCN23)cc1,IC50,[1],0.5 µM
same,CC50,[2],3.2 µM
same,IC50,[3],0.8 µM
CC(C)(C)c1ccc(C2=Cc3ccccc3C3=NCCCN23)cc1,IC50,[1],0.7 µM
same,CC50,[2],5.7 µM
same,IC50,[4],0.9 µM
N[C@@H](Cc1ccccc1)C1=Cc2ccccc2C2=NCCCN12,IC50,[1],> 25 µM
same,CC50,[2],> 25 µM
same,IC50,[4],> 10 µM
c1ccc(CCc2ccc(C3=C(Cc4ccccc4)c4ccccc4C4=NCCCN43)cc2)cc1,IC50,[1],0.9 µM
same,CC50,[2],2.2 µM
same,IC50,[4],0.6 µM
CC(C)(C)c1ccc(C2=Cc3ccc(NC(=O)Nc4ccc(Cl)cc4Cl)cc3C3=NCCCN23)cc1,IC50,[1],17 µM
same,CC50,[2],5.8 µM
same,IC50,[4],3.3 µM
C1=C(c2ccccc2)N2CCCN=C2c2ccccc21,IC50,[1],12 µM
same,CC50,[2],> 10 µM
same,IC50,[3],> 10 µM
C1=C(/C=C/c2ccccc2)N2CCCN=C2c2ccccc21,IC50,[1],4.1 µM
same,CC50,[2],> 10 µM
same,IC50,[4],> 10 µM
CC1=Cc2ccccc2C2=NCCCN12,IC50,[1],> 25 µM
same,CC50,[2],> 10 µM
same,IC50,[3],> 10 µM
CC(C)(C)c1ccc(C2=C(Cc3ccccc3)c3ccccc3C3=NCCCN32)cc1,IC50,[1],2.9 µM
same,CC50,[2],5 µM
same,IC50,[4],2 µM
C[Si](C)(C)c1ccc(C2=C(Cc3ccccc3)c3ccccc3C3=NCCCN32)cc1,IC50,[1],1.2 µM
same,CC50,[2],5.5 µM
same,IC50,[4],0.8 µM
CCCCC1=C(c2ccc(C(C)(C)C)cc2)N2CCCN=C2c2ccccc21,IC50,[1],0.6 µM
same,CC50,[2],2.1 µM
same,IC50,[4],0.3 µM
